{
  "source": "paper PMC10762718",
  "about": "(RSC Advances, 2024)",
  "data": [
    {"tested_on": "MDA-MB-231 (human breast cancer) cells", "assay": "MTT cell viability assay, MDA-MB-231", "assay_type": "cell-based", "details": "MDA-MB-231, 72 h, read-out: Cell viability (%) ±SD", "outline": "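MDA-MB-231 cells were grown as a monolayer in DMEM with 10% heat-inactivated FBS and 1% penicillin-streptomycin at 37 °C in humidified CO2, subcultured every third day with trypsin-EDTA, and used before passage 8. Cells were exposed 72 h to 10, 25 and 50 μM. Medium was removed, MTT added for 3 h at 37 °C, formazan dissolved in DMSO and read at 595 nm. Viability is relative to untreated control, triplicates, ±SD. IC50 comes from the viability-versus-concentration plot.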", "units": {"viability at 10 µM": "%", "viability at 25 µM": "%", "viability at 50 µM": "%"}, "values": [
      {"smiles": "CC(=O)OC[C@@H]1O[C@H](n2cc(Cn3ccc4nc(-c5ccc(F)cc5)cc(=O)n43)nn2)[C@@H](OC(C)=O)[C@H](OC(C)=O)[C@@H]1OC(C)=O", "note": "(stereo in doubt) [Compound 35, (2S,3R,4R,5S,6S)-2-(Acetoxymethyl)-6-(4-((5-(4-fluorophenyl)-7-oxopyrazolo[1,5-a]pyrimidin-1(7H)-yl)methyl)-1H-1,2,3-triazol-1-yl)tetrahydro-2H-pyran-3,4,5-triyl triacetate]", "viability at 10 µM": "82.4 ± 9.97", "viability at 25 µM": "78.6 ± 10.1", "viability at 50 µM": "75.3 ± 6.17"},
      {"smiles": "CC(=O)OC[C@H]1O[C@H](n2cc(Cn3ccc4nc(-c5ccc(C(F)(F)F)cc5)cc(=O)n43)nn2)[C@@H](OC(C)=O)[C@@H](OC(C)=O)[C@@H]1OC(C)=O", "note": "[Compound 45, (2R,3R,4S,5S,6S)-2-(Acetoxymethyl)-6-(4-((7-oxo-5-(4-(trifluoromethyl)phenyl)pyrazolo[1,5-a]pyrimidin-1(7H)-yl)methyl)-1H-1,2,3-triazol-1-yl)tetrahydro-2H-pyran-3,4,5-triyl triacetate]", "viability at 10 µM": "96.8 ± 5.85", "viability at 25 µM": "91.1 ± 6", "viability at 50 µM": "87 ± 1.1"},
      {"smiles": "CC(=O)OC[C@H]1O[C@H](n2cc(Cn3ccc4nc(-c5ccc(C)cc5)cc(=O)n43)nn2)[C@@H](OC(C)=O)[C@@H](OC(C)=O)[C@@H]1OC(C)=O", "note": "[Compound 40, (2R,3R,4S,5S,6S)-2-(Acetoxymethyl)-6-(4-((7-oxo-5-(p-tolyl)pyrazolo[1,5-a]pyrimidin-1(7H)-yl)methyl)-1H-1,2,3-triazol-1-yl)tetrahydro-2H-pyran-3,4,5-triyl triacetate]", "viability at 10 µM": "99 ± 7.7", "viability at 25 µM": "92.8 ± 7.09", "viability at 50 µM": "91.7 ± 9.12"},
      {"smiles": "CC(=O)OC[C@H]1O[C@H](n2cc(Cn3ccc4nc(-c5ccc(Cl)cc5)cc(=O)n43)nn2)[C@@H](OC(C)=O)[C@@H](OC(C)=O)[C@@H]1OC(C)=O", "note": "[Compound 43, (2R,3R,4S,5S,6S)-2-(Acetoxymethyl)-6-(4-((5-(4-chlorophenyl)-7-oxopyrazolo[1,5-a]pyrimidin-1(7H)-yl)methyl)-1H-1,2,3-triazol-1-yl)tetrahydro-2H-pyran-3,4,5-triyl triacetate]", "viability at 10 µM": "99.5 ± 10.2", "viability at 25 µM": "95.2 ± 10.6", "viability at 50 µM": "71.4 ± 10.5"},
      {"smiles": "CC(=O)OC[C@H]1O[C@H](n2cc(Cn3ccc4nc(-c5ccc(C(C)C)cc5)cc(=O)n43)nn2)[C@@H](OC(C)=O)[C@@H](OC(C)=O)[C@@H]1OC(C)=O", "note": "[Compound 46, (2R,3R,4S,5S,6S)-2-(Acetoxymethyl)-6-(4-((5-(4-isopropylphenyl)-7-oxopyrazolo[1,5-a]pyrimidin-1(7H)-yl)methyl)-1H-1,2,3-triazol-1-yl)tetrahydro-2H-pyran-3,4,5-triyl triacetate]", "viability at 10 µM": "80.6 ± 4.7", "viability at 25 µM": "75.5 ± 4.44", "viability at 50 µM": "83.5 ± 7.27"},
      {"smiles": "CC(=O)OC[C@@H]1O[C@H](n2cc(Cn3ccc4nc(-c5ccc(Cl)cc5)cc(=O)n43)nn2)[C@@H](OC(C)=O)[C@H](OC(C)=O)[C@@H]1OC(C)=O", "note": "(stereo in doubt) [Compound 34, (2S,3R,4R,5S,6S)-2-(Acetoxymethyl)-6-(4-((5-(4-chlorophenyl)-7-oxopyrazolo[1,5-a]pyrimidin-1(7H)-yl)methyl)-1H-1,2,3-triazol-1-yl)tetrahydro-2H-pyran-3,4,5-triyl triacetate]", "viability at 10 µM": "78.5 ± 2.43", "viability at 25 µM": "76.8 ± 2.43", "viability at 50 µM": "73 ± 2.62"},
      {"smiles": "CC(=O)OC[C@@H]1O[C@H](n2cc(Cn3ccc4nc(-c5ccc(C)cc5)cc(=O)n43)nn2)[C@@H](OC(C)=O)[C@H](OC(C)=O)[C@@H]1OC(C)=O", "note": "(stereo in doubt) [Compound 31, (2S,3R,4R,5S,6S)-2-(Acetoxymethyl)-6-(4-((7-oxo-5-(p-tolyl)pyrazolo[1,5-a]pyrimidin-1(7H)-yl)methyl)-1H-1,2,3-triazol-1-yl)tetrahydro-2H-pyran-3,4,5-triyl triacetate]", "viability at 10 µM": "81.7 ± 8.36", "viability at 25 µM": "88.5 ± 6.73", "viability at 50 µM": "78.8 ± 10.4"},
      {"smiles": "CC(=O)OC[C@@H]1O[C@H](n2cc(Cn3ccc4nc(-c5ccc(C)cc5)cc(=O)n43)nn2)[C@@H](OC(C)=O)[C@H](OC(C)=O)[C@H]1OC(C)=O", "note": "(stereo in doubt) [Compound 22, (2S,3S,4R,5S,6S)-2-(Acetoxymethyl)-6-(4-((7-oxo-5-(p-tolyl)pyrazolo[1,5-a]pyrimidin-1(7H)-yl)methyl)-1H-1,2,3-triazol-1-yl)tetrahydro-2H-pyran-3,4,5-triyl triacetate]", "viability at 10 µM": "92.4 ± 5.38", "viability at 25 µM": "87.5 ± 6.74", "viability at 50 µM": "85.4 ± 4.16"}
    ]}
  ]
}
